Source: ChEMBL document CHEMBL1157072 (Bioorg Med Chem, 2010)
Values after ≈ are worked out from the molar mass of the structure shown. Active and inactive are the calls of the source. The rule behind the calls is not given here. Numbered stars: 1 amine (or outer) side, 2 acyl side, 3 side chain; on linkers, the order of the positions; unused ones are H or OH. Bridge positions count the residues as written; N and C are the ends. Square brackets hold non-standard residues; d marks the D form. Peptide text beside a SMILES is read from it. I, II: the chains in the order shown. Actinocin(1to9) = Cc1c2oc3c(C)ccc(C(=O)[*:2])c3nc-2c(C(=O)[*:1])c(N)c1=O; NMeV = CN[C@H](C(=O)O)C(C)C; Sar = CNCC(=O)O

How the values were obtained:
Staphylococcus aureus [1] = assay: Antibacterial activity against Staphylococcus aureus NCTC 8325 after 16 to 20 hrs by broth microdilution method; type: functional
How it was run: (§1)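 Broth microdilution in cation-adjusted Mueller Hinton broth. Compounds were serially diluted twofold in DMSO at 50-fold final strength (2% DMSO final). The inoculum was 1 × 10^4 cells per well. Plates were incubated at 37 °C for 16–20 h, and growth was read as absorbance at 600 nm.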

Staphylococcus aureus [2] = assay: microbe, parasite or virus in culture; details: isolate d20A1
[3] = Selectivity ratio of MIC for MBX-1090-resistant Staphylococcus aureus isolate d20A1 to MIC for Staphylococcus aureus NCTC 8325; type: functional
How it was run: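 Ratio of resistant-mutant MIC to NCTC 8325 MIC. Both MICs came from broth microdilution in cation-adjusted MHB with 2% DMSO final and 1 × 10^4 cells per well, incubated at 37 °C for 16–20 h and read at 600 nm.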

[4] = Dissociation constant, pKa of the compound; type: physicochemical
Staphylococcus aureus [5] = assay: Antibacterial activity against Staphylococcus aureus NCTC 8325 after 16 to 20 hrs by broth microdilution method in presence of efflux pump inhibitor reserpine; type: functional
How it was run: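 Broth microdilution in cation-adjusted MHB with reserpine at 20 µg/ml final in the medium as efflux inhibitor. Twofold DMSO dilutions were made (2% DMSO final) with 1 × 10^4 cells per well. Incubation was 37 °C for 16–20 h, with growth read at 600 nm.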

Staphylococcus aureus [6] = assay: Antibacterial activity against Staphylococcus aureus NCTC 8325 harboring genetic deletion of mepR gene after 16 to 20 hrs by broth microdilution method; type: functional; how it was run: as §1
Staphylococcus aureus [7] = assay: Antibacterial activity against Staphylococcus aureus NCTC 8325 harboring genetic deletion of mepRA gene after 16 to 20 hrs by broth microdilution method; type: functional; how it was run: as §1
Staphylococcus aureus [8] = assay: Antibacterial activity against Staphylococcus aureus NCTC 8325 carrying expression vector pG154 after 16 to 20 hrs by broth microdilution method; type: functional; how it was run: as §1
Staphylococcus aureus [9] = assay: Antibacterial activity against Staphylococcus aureus NCTC 8325 carrying expression vector pG154 after 16 to 20 hrs by broth microdilution method in presence of anhydrous tetracycline; type: functional
How it was run: (§2)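 Broth microdilution in cation-adjusted MHB containing anhydrous tetracycline at 100 ng/ml final to induce the pG154 expression vector. Twofold DMSO compound dilutions were used (2% DMSO final) with 1 × 10^4 cells per well. Incubation was 37 °C for 16–20 h, and absorbance was read at 600 nm.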

Staphylococcus aureus [10] = assay: Antibacterial activity against Staphylococcus aureus NCTC 8325 carrying expression vector pG154 with mepA gene after 16 to 20 hrs by broth microdilution method; type: functional; how it was run: as §1
Staphylococcus aureus [11] = assay: Antibacterial activity against Staphylococcus aureus NCTC 8325 carrying expression vector pG154 with mepA gene after 16 to 20 hrs by broth microdilution method in presence of anhydrous tetracycline; type: functional; how it was run: as §2
Staphylococcus aureus [12] = assay: Antibacterial activity against Staphylococcus aureus NCTC 8325 harboring genetic deletion of mepRA gene and carrying expression vector pG154 after 16 to 20 hrs by broth microdilution method; type: functional; how it was run: as §1
Staphylococcus aureus [13] = assay: Antibacterial activity against Staphylococcus aureus NCTC 8325 harboring genetic deletion of mepRA gene and carrying expression vector pG154 after 16 to 20 hrs by broth microdilution method in presence of anhydrous tetracycline; type: functional; how it was run: as §2
Staphylococcus aureus [14] = assay: Antibacterial activity against Staphylococcus aureus NCTC 8325 harboring genetic deletion of mepRA gene and carrying expression vector pG154 with mepA gene after 16 to 20 hrs by broth microdilution method; type: functional; how it was run: as §1
Staphylococcus aureus [15] = assay: Antibacterial activity against Staphylococcus aureus NCTC 8325 harboring genetic deletion of mepRA gene and carrying expression vector pG154 with mepA gene after 16 to 20 hrs by broth microdilution method in presence of anhydrous tetracycline; type: functional; how it was run: as §2
Staphylococcus aureus [16] = assay: Selectivity ratio of MIC for Staphylococcus aureus NCTC 8325 to MIC for Staphylococcus aureus NCTC 8325 in presence of efflux pump inhibitor reserpine; type: functional
How it was run: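 MICs by modified broth microdilution in cation-adjusted Mueller Hinton broth. Twofold dilutions were made in DMSO at 50× (2% DMSO final), with 1 × 10^4 cells per well. Growth was read as A600 after 16–20 h at 37 °C. Reserpine was added to the medium at 20 µg/ml final to inhibit efflux.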

Staphylococcus aureus [17] = assay: Induction of mepA gene expression in Staphylococcus aureus NCTC 8325 at 0.125 ug/ml by RT-PCR analysis; type: functional, organism-based
How it was run: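 S. aureus overnight culture diluted 1/200 in TSB and grown at 37 °C with shaking (250 rpm) to OD600 0.3. Triplicate 5 ml aliquots were exposed to compound or DMSO (2% final) for 3 h at 37 °C. RNA was purified and DNase-treated; 1 µg was reverse-transcribed with random hexamers, with a no-RT control. mepA signal was normalized to rho, untreated set to 1; three experiments, SD.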

Staphylococcus aureus [18] = assay: Induction of mepR gene expression in Staphylococcus aureus NCTC 8325 at 0.125 ug/ml by RT-PCR analysis; type: functional, organism-based

Compound	MIC (Staphylococcus aureus [1]) [µg/mL]	MIC (Staphylococcus aureus [2]) [µg/mL]	also measured
CC[C@H]1OC(=O)[C@H](C)[C@@H](O[C@H]2C[C@@](C)(OC)[C@@H](O)[C@H](C)O2)[C@H](C)[C@@H](O[C@@H]2O[C@H](C)C[C@H](N(C)C)[C@H]2O)[C@](C)(O)C[C@@H](C)C(=O)[C@H](C)[C@@H](O)[C@]1(C)O [ERYTHROMYCIN]	1 (≈ 1.36 µM)	0.5 (≈ 0.681 µM)	–
COc1cc(Cc2cnc(N)nc2N)cc(OC)c1OC [TRIMETHOPRIM]	3.12 (≈ 10.8 µM)	3.12 (≈ 10.8 µM)	–
CN(C)[C@@H]1C(O)=C(C(N)=O)C(=O)[C@@]2(O)C(O)=C3C(=O)c4c(O)cccc4[C@@](C)(O)[C@H]3C[C@@H]12 [TETRACYCLINE]	0.5 (≈ 1.13 µM)	0.5 (≈ 1.13 µM)	–
CC(=O)O[C@H]1C[C@@]2(C)[C@@H](C[C@@H](O)[C@H]3[C@@]4(C)CC[C@@H](O)[C@@H](C)[C@@H]4CC[C@@]32C)/C1=C(\CCC=C(C)C)C(=O)O [FUSIDIC ACID]	0.0625 (≈ 0.121 µM)	0.0625 (≈ 0.121 µM)	–
CN[C@@H]1[C@H](O[C@H]2[C@H](O[C@H]3[C@H](O)[C@@H](O)[C@H](N=C(N)N)[C@@H](O)[C@@H]3N=C(N)N)O[C@@H](C)[C@]2(O)C=O)O[C@@H](CO)[C@H](O)[C@H]1O [STREPTOMYCIN]	32 (≈ 55 µM)	128 (≈ 220 µM)	Selectivity ratio [3]: 4
Cc1onc(-c2ccccc2)c1C(=O)N[C@@H]1C(=O)N2[C@@H]1SC(C)(C)[C@@H]2C(=O)O [OXACILLIN]	0.125 (≈ 0.311 µM)	0.125 (≈ 0.311 µM)	–
C/C(=C\C(=O)OCCCCCCCCC(=O)O)C[C@@H]1OC[C@H](C[C@@H]2O[C@H]2[C@@H](C)[C@H](C)O)[C@@H](O)[C@H]1O [MUPIROCIN]	0.0312 (≈ 0.0624 µM)	0.0312 (≈ 0.0624 µM)	–
O=C(N[C@H](CO)[C@H](O)c1ccc([N+](=O)[O-])cc1)C(Cl)Cl [CHLORAMPHENICOL]	8 (≈ 24.8 µM)	8 (≈ 24.8 µM)	–
c1cc2cc(-c3ccc(-c4cc5ccc(C6=NCCCN6)cc5[nH]4)cc3)[nH]c2cc1C1=NCCCN1	0.5 (≈ 1.06 µM)	0.5 (≈ 1.06 µM)	pKa [4]: 12.8; MIC (Staphylococcus aureus [5]): 0.125 µg/mL; MIC (Staphylococcus aureus [6]): 0.25 µg/mL (≈ 0.529 µM); MIC (Staphylococcus aureus [7]): 0.5 µg/mL (≈ 1.06 µM); MIC (Staphylococcus aureus [8]): 0.5 µg/mL (≈ 1.06 µM); MIC (Staphylococcus aureus [9]): 0.5 µg/mL; MIC (Staphylococcus aureus [10]): 0.5 µg/mL (≈ 1.06 µM); MIC (Staphylococcus aureus [11]): 0.125 µg/mL; MIC (Staphylococcus aureus [12]): 0.5 µg/mL (≈ 1.06 µM); MIC (Staphylococcus aureus [13]): 0.5 µg/mL; MIC (Staphylococcus aureus [14]): 0.5 µg/mL (≈ 1.06 µM); MIC (Staphylococcus aureus [15]): 0.125 µg/mL; Selectivity ratio (Staphylococcus aureus [16]): 4; Activity (Staphylococcus aureus [17]): Active; Activity (Staphylococcus aureus [18]): Active
CC1(C)S[C@@H]2[C@H](NC(=O)C(C(=O)O)c3ccccc3)C(=O)N2[C@H]1C(=O)O (stereo not given in full) [CARBENICILLIN]	0.0625 (≈ 0.165 µM)	0.0625 (≈ 0.165 µM)	–
Cc1c2oc3c(C)ccc(C(=O)N[C@@H]4C(=O)N[C@H](C(C)C)C(=O)N5CCC[C@H]5C(=O)N(C)CC(=O)N(C)[C@@H](C(C)C)C(=O)O[C@@H]4C)c3nc-2c(C(=O)N[C@@H]2C(=O)N[C@H](C(C)C)C(=O)N3CCC[C@H]3C(=O)N(C)CC(=O)N(C)[C@@H](C(C)C)C(=O)O[C@@H]2C)c(N)c1=O [DACTINOMYCIN] (I: T[dV]P[Sar][NMeV] / II: T[dV]P[Sar][NMeV]; ester I:1-I:C, II:1-II:C; linker I:N-II:N via Actinocin(1to9))	0.625 (≈ 0.498 µM)	0.625 (≈ 0.498 µM)	–
CCN1CCN(c2cc3c(cc2F)c(=O)c(C(=O)O)cn3C2CC2)CC1 [ENROFLOXACIN]	0.125 (≈ 0.348 µM)	0.125 (≈ 0.348 µM)	–
